Results published in ChEMBL document CHEMBL1127590 (J Med Chem, 1994).
pIC50, pKi: −log10 of the molar value.

What was measured:
[1] = In vitro inhibitory activity against human adrenal 3-beta hydroxy-delta 5-teroid isomerase
Summary of the method: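 Microsomes were prepared from human adrenal tissue by homogenization and differential centrifugation. Inhibitor in 50% DMSO was preincubated 10 min at 37 °C in 100 mM potassium phosphate pH 7.5 with 1 mM NAD+. The reaction was started with 100 nM [3H]DHEA and quenched in ethanol after 15 min. DHEA-to-androstenedione conversion was measured by radio-HPLC.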

[2] = system: Rattus norvegicus; assay: In vivo inhibition of T stimulated prostate growth in rats was reported after oral administration at a dose 10 mg/kg/day; type: functional, Prostate gland
Summary of the method: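 Rats were castrated, and 7 days later dosed orally once daily for 7 days at 10 mg/kg/day in 1 part cremophor:2 parts saline:0.5% Tween 80 (8 rats/group). Testosterone (40 μg/kg sc in corn oil) was given 4 h after each dose. Ventral prostates were weighed on day 8. Weight reduction was expressed as a percent of the finasteride reduction versus T-treated vehicle controls.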

[3] = Half-life after intravenous administration of 10 mg/kg/day dose in male beagles; type: ADME, organism-based, Canis lupus familiaris; design: route intravenous; conditions: beagle, dog, in vivo
Summary of the method: (§1)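 Male beagles received iv doses of 5 or 10 mg/kg from 5 mg/mL solutions in aqueous 40% (w/v) Molecusol, and some also received oral doses. Heparinized blood was sampled from 0 min to 24 h and assayed by HPLC (UV 304 nm, or thermospray MS). AUC∞ was calculated by the trapezoidal rule.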

[4] = biological target: T1, 3-oxo-5-alpha-steroid 4-dehydrogenase 1 (Homo sapiens, UniProt P18405); assay: In vitro inhibitory activity against human type 1 5-alpha reductase
T1 sequence (P18405 whole entry): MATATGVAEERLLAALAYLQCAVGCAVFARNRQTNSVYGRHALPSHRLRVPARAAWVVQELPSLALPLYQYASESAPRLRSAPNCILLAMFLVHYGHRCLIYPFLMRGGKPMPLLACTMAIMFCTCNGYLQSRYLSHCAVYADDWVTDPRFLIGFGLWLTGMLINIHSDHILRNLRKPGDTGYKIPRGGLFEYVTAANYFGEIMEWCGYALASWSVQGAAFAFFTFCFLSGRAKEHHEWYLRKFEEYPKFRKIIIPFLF
Summary of the method: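 Used microsomes from baculovirus-infected SF-9 cells expressing recombinant human type 1 5AR, at final enzyme 0.05–5 nM. Buffer at pH 7 and 37 °C contained an NADPH-regenerating system. Inhibitor was preincubated 10 min before adding 100 nM [3H]testosterone.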

[5] = biological target: T2, 3-oxo-5-alpha-steroid 4-dehydrogenase 2 (Homo sapiens, UniProt P31213); assay: In vitro inhibitory activity against human type 2 5-alpha reductase
T2 sequence (P31213 whole entry): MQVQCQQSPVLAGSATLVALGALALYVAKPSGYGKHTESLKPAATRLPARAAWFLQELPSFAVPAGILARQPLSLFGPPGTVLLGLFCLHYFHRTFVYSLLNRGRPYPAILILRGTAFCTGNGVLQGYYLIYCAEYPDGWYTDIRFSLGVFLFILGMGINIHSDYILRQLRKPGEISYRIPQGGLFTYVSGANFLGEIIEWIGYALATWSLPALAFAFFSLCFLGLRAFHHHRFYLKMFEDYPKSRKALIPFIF

[6] = Half-life after intravenous administration of 5 mg/kg/day dose in male beagles; type: ADME, organism-based, Canis lupus familiaris; design: route intravenous; conditions: beagle, dog, in vivo; summary of the method: as §1
[7] = system: Rattus norvegicus; assay: In vivo inhibition of T stimulated prostate growth in rats was reported after oral administration at a dose 10 mg/kg/day
[8] = Bioavailability in dog (male Beagle) i.v. administration; type: ADME, organism-based, Canis lupus familiaris; conditions: in vivo, po, in the assay text read “oral administration” for “[…]”; summary of the method: as §1

Row | Structure (SMILES) | pKi [1] | half-life [3] [min] | pKi [4] | pIC50 [5] | half-life [6] [min] | bioavailability [8] [%] | Reduction [2] [%] | Reduction [7] [%]
1 | CC1=C2NCC3C(CC[C@@]4(C)C3CC[C@@H]4C(=O)NC(c3ccccc3)c3ccccc3)[C@@]2(C)CCC1=O (stereo not given in full) | 7.74 |  | 8.44 | > 10.00 |  |  | 38 | 
2 | CC1=C2NCC3C(CC[C@@]4(C)C3CC[C@@H]4C(=O)NC(C)(C)C)[C@@]2(C)CCC1=O (stereo not given in full) | 8.04 |  | 7.92 | 8.85 |  |  | 0 | 
3 | CCN(CC)C(=O)[C@H]1CCC2C3CN(C)C4=CC(=O)CC[C@]4(C)C3CC[C@@]21C (stereo not given in full) | 8.44 |  | 6.74 | 8.64 |  |  | 52 | 
4 | C[C@]12CCC(=O)C=C1NCC1C2CC[C@@]2(C)C1CC[C@@H]2C(=O)NC(c1ccccc1)c1ccccc1 (stereo not given in full) | 6.82 |  |  | > 10.00 | 288 | 79 |  | 95
5 | C[C@]12CCC(=O)C=C1NCC1C2CC[C@@]2(C)C1CC[C@@H]2C(=O)NC(c1ccc(Cl)cc1)c1ccc(Cl)cc1 (stereo not given in full) | 6.29 |  |  |  | 720 |  |  | 74
6 | CN1CC2C(CC[C@@]3(C)C2CC[C@@H]3C(=O)NC(c2ccccc2)c2ccccc2)[C@@]2(C)CCC(=O)C=C12 (stereo not given in full) | 7.96 |  | 8.19 | 9.70 |  |  | 13 | 
7 | CN1CC2C(CC[C@@]3(C)C2CC[C@@H]3C(=O)NC(C)(C)C)[C@@]2(C)CCC(=O)C=C12 (stereo not given in full) | 8.18 | 84 | 7.06 |  |  | 80 | 54 | 
8 | C[C@]12C=CC(=O)C=C1NCC1C2CC[C@@]2(C)C1CC[C@@H]2C(=O)NC12CC3CC(CC(C3)C1)C2 (stereo not given in full) | 6.00 |  | 7.13 | > 10.00 |  |  | 14 | 
9 | CC(C)(C)NC(=O)[C@H]1CC[C@H]2[C@@H]3CC[C@H]4NC(=O)C=C[C@]4(C)[C@H]3CC[C@]12C [FINASTERIDE] | 4.96 | 252 |  |  |  | 69 | 100 | 

Now from value to compound, other results behind:

Row | pKi [1] | half-life [3] [min] | pKi [4] | pIC50 [5] | half-life [6] [min] | bioavailability [8] [%] | Structure (SMILES) | Reduction [2] [%] | Reduction [7] [%]
10 | 7.11 | 108 | 7.96 |  |  |  | C[C@]12CCC(=O)C=C1NCC1C2CC[C@@]2(C)C1CC[C@@H]2C(=O)NC12CC3CC(CC(C3)C1)C2 (stereo not given in full) | 38 | 
11 | 8.96 |  | 8.51 |  | 132 |  | CC(C)CC(=O)[C@H]1CCC2C3CN(C)C4=CC(=O)CC[C@]4(C)C3CC[C@@]21C (stereo not given in full) |  | 5
12 | 8.57 |  | 8.07 | > 10.00 |  |  | CN1CC2C(CC[C@@]3(C)C2CC[C@@H]3C(=O)NC23CC4CC(CC(C4)C2)C3)[C@@]2(C)CCC(=O)C=C12 (stereo not given in full) | 12 | 
13 | 8.05 |  | 8.96 | > 10.00 |  |  | CC1=C2NCC3C(CC[C@@]4(C)C3CC[C@@H]4C(=O)NC34CC5CC(CC(C5)C3)C4)[C@@]2(C)CCC1=O (stereo not given in full) | 24 | 
14 | 6.49 |  |  |  | 312 |  | C[C@]12CCC(=O)C=C1NCC1C2CC[C@@]2(C)C1CC[C@@H]2C(=O)NC(c1ccc(F)cc1)c1ccc(F)cc1 (stereo not given in full) |  | 90
15 | 6.00 |  | 7.32 | > 10.00 |  |  | C[C@]12C=CC(=O)C=C1NCC1C2CC[C@@]2(C)C1CC[C@@H]2C(=O)NC(c1ccccc1)c1ccccc1 (stereo not given in full) | 0 | 
